Legend:
Assay type in all cases: functional, cell-based; call rule not given here
[1] = system: MCF7; test: Cytotoxicity against human MCF7 cells by SRB staining-based fluorescence cytometry
Method in brief: (§1)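 Cytotoxicity assay run with camptothecin as the reference anticancer standard.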

[2] = system: HT-29; test: Cytotoxicity against human HT-29 cells by SRB staining-based fluorescence cytometry; method in brief: as §1
[3] = system: HeLa; test: Cytotoxicity against human HeLa cells by SRB staining-based fluorescence cytometry; method in brief: as §1
[4] = system: KB; test: Cytotoxicity against human KB cells by SRB staining-based fluorescence cytometry; method in brief: as §1
[5] = Homo sapiens, MCF7, read-out: IC50
[6] = Homo sapiens, HT-29, read-out: IC50
[7] = Homo sapiens, HeLa, read-out: IC50
[8] = Homo sapiens, KB, read-out: IC50

| SMILES | IC50 [1, 5] [µM] | IC50 [2, 6] [µM] | IC50 [3, 7] [µM] | IC50 [4, 8] [µM] | IC50 ([1]; mcf7) | IC50 ([2]; ht-29) | IC50 ([3]; hela) | IC50 ([4]; kb) |
| --- | --- | --- | --- | --- | --- | --- | --- | --- |
| COc1ccccc1/C=C/C[C@@]1(O)C=CC(=O)CC1 | 48.8 | 17.8 | 54.2 | 70.9 |  |  |  |  |
| CO[C@H]1CC(=O)CC[C@@]1(O)C/C=C/c1ccccc1 | 44.1 | 48.1 | 53.1 | 85 |  |  |  |  |
| COc1c(O)ccc([C@@H]2C=Cc3cc(O)ccc3O2)c1OC |  |  |  |  | Not Active | Not Active | Not Active | Not Active |
| COc1ccc([C@@H]2COc3c(ccc(O)c3C/C=C(\C)CCC=C(C)C)C2)cc1 |  |  |  |  | Not Active | Not Active | Not Active | Not Active |
| COc1cc(O)c2c(c1)O[C@H](c1ccccc1)[C@@H](O)C2=O | 49.3 | 46.5 | 79 | 73.8 |  |  |  |  |
| COc1ccc2c(c1O)OC[C@@H]1c3cc4c(cc3O[C@H]21)OCO4 |  |  |  |  | Not Active | Not Active | Not Active | Not Active |
| O=C1C=C[C@](O)(C/C=C/c2ccccc2)CC1 [(1'R)-CANDENATENIN B] | 54.4 | 19.7 | 55.7 | 83.7 |  |  |  |  |
| CC[C@@]1(O)C(=O)OCc2c1cc1n(c2=O)Cc2cc3ccccc3nc2-1 [CAMPTOTHECIN] | 1.22 | 1.22 | 1.22 | 1.22 |  |  |  |  |
| COc1ccc(/C=C/Cc2ccc(O)c(OC)c2OC)cc1O [CANDENATENIN A] | 74.3 | 41.1 | 79 | 42.7 |  |  |  |  |
| COc1ccc2c(c1C/C=C(\C)CCC=C(C)C)OC[C@@H]1c3cc4c(cc3O[C@H]21)OCO4 [NUTIDUCOL] |  |  |  |  | Not Active | Not Active | Not Active | Not Active |
| CC(C)=CCC/C(C)=C/Cc1c(O)cc(O)c2c1O[C@H](c1ccc(O)cc1)CC2=O [SOPHORAFLAVANONE A] |  |  |  |  | Not Active | Not Active | Not Active | Not Active |
